The values below come from ChEMBL document CHEMBL1781958, “Discovery of pyridone-containing imidazolines as potent and selective inhibitors of neuropeptide Y Y5 receptor” (Bioorg Med Chem, 2009).

By Cmax is commonly meant the maximum level reached in the sampled fluid or tissue. As a reminder, the bioavailability is the share of a dose that reaches the circulation, judged against a reference dose that is usually intravenous. Broadly, the AUC(0-inf) is the area under the concentration-time curve extrapolated to infinity.

Series [1] is described as follows: Drug level in anesthetized Sprague-Dawley rat plasma at 5 mg/kg, iv after 3 mins. In kind it is ADME, organism-based. Set-up: dose 5 mg/kg, route intravenous. An outline of the steps: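 Male SD rats under inactin (100 mg/kg). Femoral artery catheter for pressure, femoral vein for dosing, left ventricular catheter via the carotid for LVP; LV dp/dt_max derived from LVP. Vehicle (60% propylene glycol/water, 1 mL/kg) given first, compound 45 min later. Values are % change from baseline at 3 min after 5 mg/kg iv, with blood drawn at 3 min; n = 2–3.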

The nature of series [2]: Ratio of drug level in brain to plasma in mdr1a deficient CF1 mouse at 10 mg/kg, po after 2 hrs. Format: ADME, organism-based. Also on record: dose 10 mg/kg, route oral. The note with it: read-out: BPR. An outline of the steps:
(§1)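 P-gp-deficient mdr1a (−/−) and wild-type mdr1a (+/+) CF-1 mice were dosed orally at 10 mg/kg. Brain (nmol/g) and plasma levels were taken 2 h post-dose, n = 3. The ratio was calculated from the mean values.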

A short description of series [3]: Cmax in Sprague-Dawley rat at 3 mg/kg, po and 1 mg/kg, iv. In kind it is ADME, organism-based. As to conditions: in vivo. Summed up:
(§2)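 PK in rats (oral 3 mg/kg, iv 1 mg/kg) and rhesus monkeys (oral 1 mg/kg, iv 0.3 mg/kg); values are means of n = 3.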

Series [4] in a line: Drug level in mdr1a expressing wild type CF1 mouse plasma at 10 mg/kg, po after 2 hrs. In kind it is ADME, organism-based. Also on record: dose 10 mg/kg, route oral. Summed up:
(§3)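 CF-1 mice, mdr1a (−/−) and (+/+), dosed orally at 10 mg/kg; brain and plasma concentrations taken 2 h after dosing; mean of n = 3.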

Series [5] is described as follows: Ratio of drug level in brain to plasma of Sprague-Dawley rat at 10 mg/kg, po after 2 hrs. In kind it is ADME, organism-based. Set-up: dose 10 mg/kg, route oral. The note with it: read-out: BPR. An outline of the steps: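 Sprague-Dawley rats were dosed orally at 10 mg/kg. Brain (nmol/g) and plasma concentrations were measured 2 h later, and the brain-to-plasma ratio was taken from these.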

Series [6] can be described thus: Drug level in mdr1a deficient CF1 mouse plasma at 10 mg/kg, po after 2 hrs. Format: ADME, organism-based. Also on record: dose 10 mg/kg, route oral. Summed up:
as §3

Series [7] can be described thus: Ratio of drug level in brain to plasma in mdr1a expressing wild type CF1 mouse at 10 mg/kg, po after 2 hrs. Format: ADME, organism-based. Set-up: dose 10 mg/kg, route oral. As to conditions: read-out: BPR. An outline of the steps: as §1
The nature of series [8]: Cmax in rhesus monkey at 1 mg/kg, po and 0.3 mg/kg, iv. In kind it is ADME, organism-based, Macaca mulatta. As to conditions: in vivo. An outline of the steps: as §2
The nature of series [9]: Volume of distribution at steady state in rhesus monkey at 1 mg/kg, po and 0.3 mg/kg, iv. In kind it is ADME, organism-based, Macaca mulatta. The note with it: in vivo, read-out: Vdss. Summed up: (§4)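 Pharmacokinetic parameters are the mean of n = 3 animals. Rats were dosed 1 mg/kg iv and 3 mg/kg po; rhesus monkeys 0.3 mg/kg iv and 1 mg/kg po.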
The test system of series [10] is Brain. As to the kind of experiment: Drug level in mdr1a expressing wild type CF1 mouse brain at 10 mg/kg, po after 2 hrs. Format: ADME, organism-based. Set-up: dose 10 mg/kg, route oral. The note with it: in vivo. Summed up: as §3
Series [11] in a line: Drug level in Sprague-Dawley rat plasma at 10 mg/kg, po after 2 hrs. In kind it is ADME, organism-based. Set-up: dose 10 mg/kg, route oral. An outline of the steps:
(§5)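 SD rats dosed orally at 10 mg/kg; brain (nmol/g) and plasma levels measured 2 h later.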

Series [12] is described as follows: Bioavailability in Sprague-Dawley rat at 3 mg/kg, po and 1 mg/kg, iv. As to conditions: in vivo. Format: ADME, organism-based. Summed up: as §2
The nature of series [13]: AUC (0 to infinity) in rhesus monkey at 1 mg/kg, po. In kind it is ADME, organism-based, Macaca mulatta. Set-up: time infinity, dose 1 mg/kg, route oral. The note with it: plasma. An outline of the steps: as §2
Series [14] in a line: Drug level in anesthetized Beagle dog plasma at 2 mg/kg, iv infused over 10 mins measured immediately after end of dosing. Format: ADME, organism-based, Canis lupus familiaris. Set-up: dose 2 mg/kg, route intravenous. Summed up:
(§6)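 Dogs were anesthetized and, after surgery, stabilized at least 1 h before baseline readings. Doses of 1, 2 and 5 mg/kg were infused iv over 10 min each (cumulative 1, 3, 8 mg/kg). QTc, MAP, LVSP, CO, HR and LV dp/dt_max were read at 0, 10 and 20 min as maximum % change from baseline. Plasma was sampled at the end of each dosing period; n = 3.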

A short description of series [15]: Drug level in anesthetized Beagle dog plasma at 1 mg/kg, iv infused over 10 mins measured immediately after end of dosing. Format: ADME, organism-based, Canis lupus familiaris. Set-up: dose 1 mg/kg, route intravenous. An outline of the steps:
as §6

The nature of series [16]: Volume of distribution at steady state in Sprague-Dawley rat at 3 mg/kg, po and 1 mg/kg, iv. In kind it is ADME, organism-based. The note with it: in vivo, read-out: Vdss. Summed up:
as §4

Series [17] deals with Brain. As to the kind of experiment: Drug level in Sprague-Dawley rat brain at 10 mg/kg, po after 2 hrs. Format: ADME, organism-based. Set-up: dose 10 mg/kg, route oral. The note with it: in vivo. An outline of the steps:
as §5

Series [18] can be described thus: Bioavailability in rhesus monkey at 1 mg/kg, po and 0.3 mg/kg, iv. Format: ADME, organism-based, Macaca mulatta. As to conditions: in vivo.
Series [19] can be described thus: Drug level in anesthetized Beagle dog plasma at 5 mg/kg, iv infused over 10 mins measured immediately after end of dosing. In kind it is ADME, organism-based, Canis lupus familiaris. Also on record: dose 5 mg/kg, route intravenous. Summed up: as §6
Series [20] has as its system Brain. As to the kind of experiment: Drug level in mdr1a deficient CF1 mouse brain at 10 mg/kg, po after 2 hrs. In kind it is ADME, organism-based. Also on record: dose 10 mg/kg, route oral. As to conditions: in vivo. Summed up: as §3
Series [21] can be described thus: AUC (0 to infinity) in Sprague-Dawley rat at 3 mg/kg, po. Format: ADME, organism-based. As to conditions: plasma. Set-up: time infinity, dose 3 mg/kg, route oral. Summed up:
as §2

Consider `C[C@@H]1NC(c2cccc(S(N)(=O)=O)c2)=N[C@@]1(c1ccc(F)cc1)c1ccc(F)nc1`, for which the concentration at 0.05 h in series [1] is 4.9 µM.
On to `C[C@@H]1NC(c2cccc(O)n2)=NC1(c1ccc(F)cc1)c1ccc(F)cc1`, for which the concentration at 0.05 h in series [1] came out at 2.6 µM.
Take `C[C@@H]1NC(c2ccc(=O)n(C(F)F)c2)=N[C@@]1(c1ccc(F)cc1)c1ccc(F)nc1`: the Kp at 2 h in [2] stood at 2.05; in series [5], 0.42; in series [7], 0.48. The peak concentration (Cmax) turned out to be 1.1 µM in series [3] and 0.64 µM in series [8]. The values for the concentration at 2 h in series [4], in series [6] and in series [11] were 8.36 µM, 7.01 µM and 2.2 µM, respectively. The Vd was 3.8 L/kg in series [9] and 2.6 L/kg in series [16]. For the same compound, the Drug uptake worked out at 4 nmol/g with Brain [10], 0.91 nmol/g with Brain [17] and 14.8 nmol/g in the series with Brain [20]. The bioavailability in [12] and in series [18] was 92% throughout. Moreover, the AUC(0-inf) in series [13] is 11 µM·h; in [21] it was 4.8 µM·h. In addition, the results for the concentration at 10 min in [14], in series [15] and in series [19] were 14.3 µM, 7.7 µM and 26.9 µM, respectively.
In the case of `C[C@@H]1NC(c2cccc(=O)[nH]2)=N[C@@]1(c1ccc(F)cc1)c1ccc(F)nc1`, the concentration at 0.05 h in [1] was determined as 5.3 µM.
The same measure, in the same setting: as for `C[C@@H]1NC(c2ccnc(C#N)c2)=N[C@@]1(c1ccc(F)cc1)c1ccc(F)nc1`, the figure is 4.3 µM; as for `C[C@@H]1NC(c2cc(C#N)ccn2)=N[C@@]1(c1ccc(F)cc1)c1ccc(F)nc1`, 6.3 µM.
The compound `C[C@@H]1NC(c2cnccn2)=N[C@@]1(c1ccc(F)cc1)c1ccc(F)nc1` showed a concentration at 0.05 h in [1] of 5.1 µM.
